ChEMBL document CHEMBL1138273, “Design, synthesis, and characterization of new iron chelators with anti-proliferative activity: structure-activity relationships of novel thiohydrazone analogues” (J Med Chem, 2007)

What was measured:
[1] = tested on: SK-N-MC; experiment: Antiproliferative activity against human SK-N-MC cells by MTT assay; format: functional, cell-based
In short: (§1)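 MTT colour formation, shown to be directly proportional to viable cell number counted by Trypan blue, was used to read growth of SK-N-MC neuroepithelioma or mortal MRC-5 fibroblast cells. IC50 values are given as mean ± SD of 3 experiments.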

[2] = tested on: SK-N-MC; experiment: Effect on iron efflux in human SK-N-MC cells assessed as cellular iron release; format: functional; parameters: concentration or dose not given beside the values
In short: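 SK-N-MC cells were prelabeled with 59Fe-transferrin (0.75 µM) for 3 h at 37 °C, washed four times with ice-cold PBS, then incubated with chelator (50 µM). Overlying medium was separated from cells, and released versus retained 59Fe was gamma-counted in supernatant and cell pellet. Mean ± SD of 3 experiments, 3 determinations each.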

[3] = tested on: MRC5; experiment: Antiproliferative activity against human MRC5 cells by MTT assay; format: cell-based; in short: as §1
[4] = tested on: SK-N-MC; experiment: Inhibition of cellular iron uptake from 59Fe]transferrin in human SK-N-MC cells at 50 uM relative to control; format: functional; conditions: values are per cent of control
In short: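 Cells were co-incubated for 3 h at 37 °C with 59Fe-transferrin (0.75 µM) plus chelator (50 µM), then washed four times in ice-cold PBS. Pronase (1 mg/mL, 30 min, 4 °C) stripped membrane-bound 59Fe, and the Pronase-insensitive fraction was counted as internalized. Values are % of control, mean ± SD of 3 experiments with 3 determinations each.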

Structure (SMILES) | IC50 [1] | Activity [2] | IC50 [3] | response, % of control at 50 µM [4]
Oc1ccc2ccccc2c1/C=N/NC(=S)c1ccccc1 | 2530 nM | 37% | 3.89 µM | 20%
Cc1ncc(CO)c(/C=N/NC(=O)c2ccncc2)c1O [PYRIDOXAL ISONICOTINOYL HYDRAZONE] | – | 44% | – | –
O=C(N/N=C/c1c(O)ccc2ccccc12)c1ccccc1 | 990 nM | – | – | –
CC(=O)N(O)CCCCCNC(=O)CCC(=O)N(O)CCCCCNC(=O)CCC(=O)N(O)CCCCCN [DEFEROXAMINE] | 14200 nM | 17% | – | –
S=C(NN=C(c1ccccn1)c1ccccn1)c1ccccc1 | 12 nM | 37% | 0.75 µM | 20%
O=C(N/N=C/c1ccccc1O)c1ccccc1 [SALICYLALDEHYDE BENZOYL HYDRAZONE] | 3230 nM | – | – | –
S=C(N/N=C(/c1ccccc1)c1ccccn1)c1ccccc1 | 11 nM | – | 0.53 µM | –
Oc1ccccc1/C=N/NC(=S)c1ccccc1 [SALICYLALDEHYDE THIOBENZOYL HYDRAZONE] | 24500 nM | 37% | 57 µM | 20%

More lines, in order of falling IC50 [1], values ahead:

IC50 [1] | Structure (SMILES) | Activity [2] | IC50 [3] | response, % of control at 50 µM [4]
58200 nM | Cc1ncc(CO)c(/C=N/NC(=S)c2ccccc2)c1O [PYRIDOXAL THIOBENZOYL HYDRAZONE] | – | > 80 µM | –
31800 nM | Cc1ncc(CO)c(/C=N/NC(=O)c2ccccc2)c1O [PYRIDOXAL BENZOYL HYDRAZONE] | – | – | –
1470 nM | O=C(N/N=C(/c1ccccc1)c1ccccn1)c1ccccc1 | – | – | –
1240 nM | O=C(NN=C(c1ccccn1)c1ccccn1)c1ccccc1 | – | – | –
590 nM | O=C(N/N=C/c1c(O)ccc2ccccc12)c1ccncc1 | 44% | – | –
540 nM | NC(=S)N/N=C/c1ncccc1N [TRIAPINE] | – | – | –
2 nM | CN(C)C(=S)NN=C(c1ccccn1)c1ccccn1 | 44% | – | –
